Test results published in ChEMBL document CHEMBL1155297, “Synthesis, antimicrobial and antioxidant activities of substituted pyrazoles, isoxazoles, pyrimidine and thioxopyrimidine derivatives” (2009).

Columns and labels:
Format in all cases: functional
Klebsiella pneumoniae [1] = test: Antibacterial activity against Klebsiella pneumoniae NCIM 2957 at 200 ug/disk after 24 hrs by agar disk diffusion method; conditions: NCIM 2957, 24 h, read-out: IZ
How it was run: (§1)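 Agar disc diffusion on nutrient agar plates pre-inoculated with each bacterium. Sterile 6 mm filter-paper discs were moistened with compound in DMSO at the stated per-disc amount. Plates were incubated at 37 °C, and the growth-inhibition zone diameter was read after 24 h. Each determination was run in triplicate, and the mean of three independent readings is reported.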

Proteus vulgaris [2] = test: Antibacterial activity against Proteus vulgaris NCIM 2027 at 200 ug/disk after 24 hrs by agar disk diffusion method; conditions: NCIM 2027, 24 h, read-out: IZ; how it was run: as §1
Bacillus subtilis [3] = test: Antibacterial activity against Bacillus subtilis NCIM 2063 at 100 ug/disk after 24 hrs by agar disk diffusion method; conditions: NCIM 2063, 24 h, read-out: IZ; how it was run: as §1
Aspergillus niger [4] = test: Antifungal activity against Aspergillus niger NCIM 596 at 100 ug/disk after 48 hrs by agar disk diffusion method; conditions: NCIM 596, 48 h, read-out: IZ
How it was run: (§2)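 Fungal disc diffusion on nutrient agar plates pre-inoculated with each fungus. 6 mm sterile paper discs carried the compound in DMSO at the stated amount per disc. Plates were held at 37 °C, and inhibition-zone diameter was measured after 48 h. Values are the mean of three independent triplicate readings.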

Curvularia lunata [5] = test: Antifungal activity against Curvularia lunata NCIM 716 at 100 ug/disk after 48 hrs by agar disk diffusion method; conditions: NCIM 716, 48 h, read-out: IZ; how it was run: as §2
Aspergillus niger [6] = test: Antifungal activity against Aspergillus niger NCIM 596 at 200 ug/disk after 48 hrs by agar disk diffusion method; conditions: NCIM 596, 48 h, read-out: IZ; how it was run: as §2
Curvularia lunata [7] = test: Antifungal activity against Curvularia lunata NCIM 716 at 200 ug/disk after 48 hrs by agar disk diffusion method; conditions: NCIM 716, 48 h, read-out: IZ; how it was run: as §2
[8] = tested on: Radical scavenging activity; test: Antioxidant activity assessed as DPPH free radical scavenging activity at 100 uM after 20 mins
How it was run: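 DPPH scavenging: compound solutions were added to DPPH in dioxane/ethanol and kept at ambient temperature for 20 min. Absorbance was read at 517 nm. The test–control difference was expressed as percent DPPH radical scavenging.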

Proteus vulgaris [9] = test: Antibacterial activity against Proteus vulgaris NCIM 2027 at 100 ug/disk after 24 hrs by agar disk diffusion method; conditions: NCIM 2027, 24 h, read-out: IZ; how it was run: as §1
Fusarium solani [10] = test: Antifungal activity against Fusarium solani NCIM 1330 at 200 ug/disk after 48 hrs by agar disk diffusion method; conditions: NCIM 1330, 48 h, read-out: IZ; how it was run: as §2
[11] = Antioxidant activity assessed as nitric oxide production at 100 uM after 120 mins by Griess reagent method
How it was run: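 Nitric oxide assay with Griess read-out. At intervals, 0.5 ml of incubation solution was mixed with 0.5 ml Griess reagent (1% sulfanilamide, 0.1% N-naphthylethylenediamine dihydrochloride, 2% o-phosphoric acid in water). The control received an equal amount of solvent and was handled identically.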

Bacillus subtilis [12] = test: Antibacterial activity against Bacillus subtilis NCIM 2063 at 200 ug/disk after 24 hrs by agar disk diffusion method; conditions: NCIM 2063, 24 h, read-out: IZ; how it was run: as §1
Fusarium solani [13] = test: Antifungal activity against Fusarium solani NCIM 1330 at 100 ug/disk after 48 hrs by agar disk diffusion method; conditions: NCIM 1330, 48 h, read-out: IZ; how it was run: as §2
Klebsiella pneumoniae [14] = test: Antibacterial activity against Klebsiella pneumoniae NCIM 2957 at 100 ug/disk after 24 hrs by agar disk diffusion method; conditions: NCIM 2957, 24 h, read-out: IZ; how it was run: as §1
Staphylococcus aureus [15] = test: Antibacterial activity against Staphylococcus aureus NCIM 5021 at 100 ug/disk after 24 hrs by agar disk diffusion method; conditions: NCIM 5021, 24 h, read-out: IZ; how it was run: as §1
Staphylococcus aureus [16] = test: Antibacterial activity against Staphylococcus aureus NCIM 5021 at 200 ug/disk after 24 hrs by agar disk diffusion method; conditions: NCIM 5021, 24 h, read-out: IZ; how it was run: as §1

SMILES | zone of inhibition at 200 µg/disc (Klebsiella pneumoniae [1]) [mm] | zone of inhibition at 200 µg/disc (Proteus vulgaris [2]) [mm] | zone of inhibition at 100 µg/disc (Bacillus subtilis [3]) [mm] | zone of inhibition at 100 µg/disc (Aspergillus niger [4]) [mm] | zone of inhibition at 100 µg/disc (Curvularia lunata [5]) [mm] | zone of inhibition at 200 µg/disc (Aspergillus niger [6]) [mm] | zone of inhibition at 200 µg/disc (Curvularia lunata [7]) [mm] | inhibition [8] [%] | zone of inhibition at 100 µg/disc (Proteus vulgaris [9]) [mm] | zone of inhibition at 200 µg/disc (Fusarium solani [10]) [mm] | inhibition [11] [%] | zone of inhibition at 200 µg/disc (Bacillus subtilis [12]) [mm] | zone of inhibition at 100 µg/disc (Fusarium solani [13]) [mm] | zone of inhibition at 100 µg/disc (Klebsiella pneumoniae [14]) [mm] | zone of inhibition at 100 µg/disc (Staphylococcus aureus [15]) [mm] | zone of inhibition at 200 µg/disc (Staphylococcus aureus [16]) [mm]
NC1=NN=C(N)C1C(CC(=O)c1ccccc1)C(=O)c1ccccc1 (configuration not stated) | 29 | 26 | 29 | 29 | 30 | 30 | 32 | 73.7 | 23 | 33 | 71.7 | 31 | 31 | 27 | 27 | 30
Cc1ccc(C(=O)CC(C(=O)c2ccc(C)cc2)C2C(N)=NC(=S)N=C2N)cc1 (configuration not stated) | 20 | 18 | 21 | 14 | 15 | 16 | 18 | 32.3 | 16 | 19 | 29.4 | 24 | 15 | 18 | 20 | 21
NC1=NC(=O)N=C(N)C1C(CC(=O)c1ccc(Cl)cc1)C(=O)c1ccc(Cl)cc1 (configuration not stated) | 13 | 12 | 12 | 16 | 14 | 20 | 18 | 41 | 10 | 19 | 39.4 | 14 | 17 | 11 | 13 | 15
Cc1ccc(S(=O)(=O)CC(C2C(N)=NC(=S)N=C2N)S(=O)(=O)c2ccc(C)cc2)cc1 (configuration not stated) | 21 | 20 | 20 | 17 | 21 | 20 | 23 | 38.7 | 20 | 21 | 39.9 | 22 | 19 | 19 | 21 | 24
N=C1ON=C(N)C1C(CS(=O)(=O)c1ccccc1)S(=O)(=O)c1ccccc1 (configuration not stated) | 29 | 28 | 30 | 28 | 29 | 31 | 32 | 85.8 | 26 | 34 | 84.9 | 32 | 31 | 26 | 29 | 31
Cc1ccc(S(=O)(=O)CC(C2C(=N)ON=C2N)S(=O)(=O)c2ccc(C)cc2)cc1 (configuration not stated) | 27 | 25 | 26 | 26 | 28 | 29 | 30 | 80.8 | 24 | 31 | 81.5 | 29 | 28 | 25 | 26 | 27
Cc1ccc(S(=O)(=O)CC(C2C(=N)N(C)C(=O)N(C)C2=N)S(=O)(=O)c2ccc(C)cc2)cc1 (configuration not stated) | 11 | 10 | 12 | 10 | 13 | 13 | 16 | 24.8 | 8 | 14 | 24.6 | 14 | 11 | 9 | 11 | 13
CN1C(=N)C(C(CC(=O)c2ccc(Cl)cc2)C(=O)c2ccc(Cl)cc2)C(=N)N(C)C1=O (configuration not stated) | 10 | 11 | 11 | 11 | 13 | 13 | 15 | 29.9 | 9 | 16 | 28.2 | 13 | 14 | 9 | 12 | 14
Cc1ccc(C(=O)CC(C(=O)c2ccc(C)cc2)C2C(=N)N(C)C(=O)N(C)C2=N)cc1 (configuration not stated) | 8 | 9 | 9 | 10 | 14 | 12 | 16 | 21.7 | 7 | 15 | 20.3 | 10 | 12 | 7 | 10 | 12
NC1=NC(=O)N=C(N)C1C(CS(=O)(=O)c1ccc(Cl)cc1)S(=O)(=O)c1ccc(Cl)cc1 (configuration not stated) | 20 | 19 | 23 | 16 | 19 | 19 | 23 | 35.8 | 17 | 20 | 35.9 | 25 | 17 | 18 | 22 | 24
NC1=NN=C(N)C1C(CS(=O)(=O)c1ccccc1)S(=O)(=O)c1ccccc1 (configuration not stated) | 30 | 25 | 31 | 31 | 33 | 34 | 36 | 58.5 | 24 | 37 | 60 | 33 | 34 | 28 | 30 | 32
NC1=NC(=S)N=C(N)C1C(CC(=O)c1ccc(Cl)cc1)C(=O)c1ccc(Cl)cc1 (configuration not stated) | 22 | 22 | 23 | 15 | 17 | 20 | 21 | 41.6 | 20 | 22 | 43.4 | 25 | 19 | 19 | 25 | 26
